In article PMC1915607 (Investigational New Drugs, 2007):
Several values for one entry are separate records, joined by “and”; a condition that tells them apart may be missing. Identical values can stand only once. Like-named read-outs stand apart in the source and are kept apart here. Marks after values point to notes of the source that are not given here.

Assays:
[1] = Plasma pharmacokinetics of unchanged ixabepilone; assay type: in vivo, human
Outline: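 Eight advanced-cancer patients received a single 3 h IV infusion of 70 mg, 80 nCi [14C]-labelled test compound in Cremophor EL:ethanol diluted in Lactated Ringer's, with oral H1/H2 premedication. Blood was drawn 0–168 h and plasma was stored below −20°C. Parent was measured by isocratic LC-ESI-MS/MS (standard curve 2–500 ng/ml). Non-compartmental analysis gave AUCinf, CL=dose/AUCinf, and infusion-corrected Vss.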

[2] = Plasma pseudopharmacokinetics of total radioactivity; assay type: in vivo, human
Outline: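 Same dosing, with separate, simultaneous plasma samples taken to 168 h. Total radioactivity was measured by AMS after combustion with CuO at 900°C and graphitisation at 500–550°C. Natural 14C background was subtracted, and values were converted to equivalents via carbon content and specific activity. Quantitation limit was <4 DPM/ml. Non-compartmental pseudo-parameters were derived, and AUClast ratio = parent AUClast / TRA AUClast. Outliers were assessed by Dixon's Q test.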

[3] = Urinary and faecal recovery; assay type: in vivo, human; conditions: for Radioactivity U/F ratio (urinary recovery relative to faecal recovery) / Recovery of ixabepilone in urine: 0–168 h; for Recovery of ixabepilone in urine: unchanged ixabepilone
[4] = Stability of [14C]-labelled ixabepilone; assay type: physicochemical
[5] = phase II, cited from earlier work
CYP3A4/5 = conditions: cited from earlier work
[6] = phase I dose escalation study, 11 patients, 40 mg/m^2; cited from earlier work
[7] = literature value, no reference given, cited from earlier work
[8] = inter-patient variability, flat 70 mg dose, this study
[9] = plasma, individual patients 1-8, 3 h iv infusion 70 mg

## C/C(=C\c1csc(C)n1)[C@@H]1C[C@@H]2O[C@]2(C)CCC[C@H](C)[C@H](O)[C@@H](C)C(=O)C(C)(C)[C@@H](O)CC(=O)N1 [ixabepilone, 15-desoxy-15-aza-epothilone B]
[1]; 3 h infusion, in words
  Time to maximum plasma concentration: around the end of infusion
[1]; human, plasma, intravenous, 70 mg, Ixabepilone Cl, mean of 8 patients
  clearance: 422 mL/min
[1]; human, plasma, intravenous, 70 mg, Ixabepilone Vss, plasma, mean of 8 patients
  Vd: 1150 L
[1]; human, plasma, intravenous, 70 mg, Ixabepilone t1/2, plasma, mean of 8 patients
  Half-life: > 50 h
[1]; [8]
  Coefficient of variation for AUCinf of ixabepilone: 24%
  Coefficient of variation for Cl of ixabepilone: 21%
[1]; [9]
  Ixabepilone AUCinf: 2220 ng·h/mL and 3350 ng·h/mL and 2970 ng·h/mL and 2990 ng·h/mL and 4320 ng·h/mL and 2520 ng·h/mL and 2290 ng·h/mL
  Ixabepilone AUClast: 1930 ng·h/mL and 3060 ng·h/mL and 2750 ng·h/mL and 2830 ng·h/mL and 3820 ng·h/mL and 2420 ng·h/mL and 2170 ng·h/mL
  Ixabepilone Cl: 31.6 L/h and 20.9 L/h and 23.6 L/h and 23.4 L/h and 16.2 L/h and 27.8 L/h and 30.5 L/h
  Ixabepilone Vss: 1520 L and 1635 L and 1275 L and 1174 L and 929 L and 1027 L and 756 L and 912 L
  Ixabepilone t1/2: 71.5 h and 47.2 h and 51.7 h and 53.0 h and 67.4 h and 23.5 h and 36.7 h
[1]; unchanged ixabepilone in plasma
  Initial distribution phase, duration: approximately 10 h
[2]; TRA in plasma
  Initial distribution phase, duration: approximately 10 h
[2]; plasma, individual patients 1-8, patient 1 outlier
  AUClast ratio (AUClast ixabepilone / AUClast TRA): 0.26 and 0.06 and 1.62^b and 0.25 and 0.19 and 0.12 and 0.18
[3]; individual patients 1-8
  Radioactivity U/F ratio (urinary recovery relative to faecal recovery): 0.48 and 0.29 and 3.05 and 0.24 and 0.31 and 0.39 and 1.97 and 0.30
  Recovery of ixabepilone in urine: 4.0 % of dose and 6.12 % of dose and 6.03 % of dose and 4.02 % of dose and 5.07 % of dose and 4.66 % of dose and 7.76 % of dose and 3.32 % of dose and 5.46 % of dose
  Ixabepilone Clrenal: 1.98 L/h and 1.87 L/h and 1.46 L/h and 1.16 L/h and 1.19 L/h and 1.92 L/h and 0.61 L/h and 1.58 L/h
[3]; mean, patients 4 and 8 not included
  Radioactivity U/F ratio (urinary recovery relative to faecal recovery): 0.33^b
[3]; mean of 8 patients
  Recovery of ixabepilone in urine: 5.30 % of dose
[3]; first 24 h
  Urinary radioactivity excreted in the first 24 h: 17 % of dose
[3]; of total urinary ixabepilone
  Share of total urinary ixabepilone excreted in the first 24 h: 76%
[3]; of total urinary radioactivity
  Share of total urinary radioactivity excreted in the first 24 h: 65%
[4]; conventional [14C]-levels (100 μCi in a typical human radio-tracer study)
  Stability of labelled drug (autoradiolysis): very unstable
[4]; specific activity of 1.5 μCi/mg
  Stability of labelled drug (autoradiolysis): unstable
[4]; specific activity of less than 10 nCi/mg
  Stability of labelled drug (autoradiolysis): stable
[5]; hormone-refractory metastatic prostate cancer
  Response rate: 33%
[5]; metastatic breast cancer, 6 to 40 mg/m^2 iv over 1 to 3 h
  Response rate: 12–44%
[5]; metastatic renal cell carcinoma
  Response rate: 14%
[5]; non-small cell lung cancer
  Response rate: 14%
CYP3A4/5
  CYP3A4/5 substrate: CYP3A4/5 substrate
[6]
  Coefficient of variation for AUCinf of ixabepilone: 46%
  Coefficient of variation for Cl of ixabepilone: 38%

## CC[C@]1(O)C[C@H]2CN(CCc3c([nH]c4ccccc34)[C@@](C(=O)OC)(c3cc4c(cc3OC)N(C=O)[C@H]3[C@@](O)(C(=O)OC)[C@H](OC(C)=O)[C@]5(CC)C=CCN6CC[C@]43[C@@H]65)C2)C1 [vincristine]
[7]; in words
  Half-life: several days

## CC[C@]1(O)C[C@@H]2CN(CCc3c([nH]c4ccccc34)[C@@](C(=O)OC)(c3cc4c(cc3OC)N(C)[C@H]3[C@@](O)(C(N)=O)[C@H](O)[C@]5(CC)C=CCN6CC[C@]43[C@@H]65)C2)C1 [vindesine]
[7]
  Half-life: 12 to 42 h
